Screening data from PubChem BioAssay.
Rows were chosen to be rich in hits. Some 0.73% of all compounds tested hit in one or more screens of this group.
cardiac RTF act = cardiac RTF calcium sensitization. P19429+P45379. IANBD-labeled TnC RTF fluorescence at EC20 calcium; 0% EC20 calcium, 100% full calcium. activation, % at 7.2 µM. 340,000 tested, 0.24% active;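 active means activation above the mean over all tested compounds plus 3 SD, cut at about 30% in these data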;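 further: rise in fluorescence read as greater calcium sensitivity of cardiac thin filaments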
C-LANA FP = blocks KSHV LANA C-terminal domain binding to DNA; MBP-C-LANA/FAM-LBS DNA binding, fluorescence polarization; inhibition, % at 9 µM; 340,000 tested, 0.078% active; AID 504423;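 active means highest replicate inhibition at or above 60% at 9 µM, even if other replicates fall short; inactive means all replicates below 60% inhibition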;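 further: 0% = neutral control wells and 100% = 4 µM acridine orange control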
Keap1-Nrf2 PPI = inhibitors of human Keap1-Nrf2 protein-protein interaction | AID 504523 | 340,000 tested, 0.15% active | Keap1 Kelch-Nrf2 peptide fluorescence polarization, 1536-well | inhibition, % at 9.4 µM | Q14145; in the data active means inhibition above about 12%;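 further: human Keap1 Kelch domain with fluorescein labeled Nrf2 9mer peptide probe; 0% = neutral control wells and 100% = peptide positive control; higher means more block of Keap1 binding to Nrf2 peptide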
Target sequence (Q14145 whole entry, looked up, the tested form may be a part): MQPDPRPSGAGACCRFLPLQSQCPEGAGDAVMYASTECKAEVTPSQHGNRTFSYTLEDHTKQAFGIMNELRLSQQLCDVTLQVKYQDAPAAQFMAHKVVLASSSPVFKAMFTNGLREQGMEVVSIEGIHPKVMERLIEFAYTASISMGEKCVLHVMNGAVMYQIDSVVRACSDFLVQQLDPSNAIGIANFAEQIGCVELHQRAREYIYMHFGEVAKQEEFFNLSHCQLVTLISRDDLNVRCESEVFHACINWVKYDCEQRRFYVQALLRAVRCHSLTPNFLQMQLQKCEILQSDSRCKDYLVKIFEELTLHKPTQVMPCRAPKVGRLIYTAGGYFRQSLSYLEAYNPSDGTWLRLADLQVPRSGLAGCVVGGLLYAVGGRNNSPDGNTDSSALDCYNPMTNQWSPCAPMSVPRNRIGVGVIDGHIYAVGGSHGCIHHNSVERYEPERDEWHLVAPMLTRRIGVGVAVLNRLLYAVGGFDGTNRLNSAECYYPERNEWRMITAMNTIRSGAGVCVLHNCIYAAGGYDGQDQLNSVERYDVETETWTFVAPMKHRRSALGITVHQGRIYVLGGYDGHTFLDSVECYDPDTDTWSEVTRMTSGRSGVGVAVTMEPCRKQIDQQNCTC
DDE Tn6 FP inh = inhibitors of Tn6 peptide binding to human fibrin DD(E) | inhibition, % at 8.3 µM | AID 720509 | Fibrin DD(E) TRITC-Tn6 fluorescence polarization displacement | 370,000 tested, 0.21% active;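 active means inhibition above a per-campaign cutoff: mean of compounds within control limits plus 3 SD, cut at about 15% in these data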;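 further: 0% = median of all compound wells on the plate and 100% = blocking peptide control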
Cardiac RTF inh = cardiac RTF calcium desensitization | P19429+P45379 | IANBD-labeled cardiac RTF, Ca2+ fluorescence | inhibition, % at 7.15 µM | 340,000 tested, 0.12% active;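 active means inhibition above the mean inhibition of all tested compounds plus 3 SD, cut at about 17% in these data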;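 further: assay run at fixed EC70 calcium of 1.6 mM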
DDE Tn7 FP inh = DD(E)-Tn7 binding inhibition, primary FP screen. inhibition, % at 8.3 µM. FP displacement of FITC-Tn7 peptide from fibrin DD(E); 0% = median of compound wells per plate. P02675. 370,000 tested, 0.13% active;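 active means inhibition above the mean of compounds falling within the control limits plus 3 SD of them, cut at about 14% in these data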;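 further: 0% = plate median of compound wells and 100% = 10 µM Aha-Tn7 peptide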
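Also added: labelled Tn7 tracer, 0.1 µM; Assay system: human fibrin DD(E) protein; Amount: 2 µM fibrin DD(E); Schedule: 10 min compound pre-incubation, 3 h probe incubation at room temperature; Repeats: one replicate per compound; Read-out basis: percent inhibition; Measured by: fluorescence polarization of the labelled Tn7 tracer.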
An asterisk follows results filed as active; i = inactive; / = no result given; + = active, no number; ! = not active in a repeat.

SMILES	cardiac RTF act	C-LANA FP	Keap1-Nrf2 PPI	DDE Tn6 FP inh	Cardiac RTF inh	DDE Tn7 FP inh
CC(C)C[C@@H]1COc2cc(N3CCOCC3)ccc2S(=O)(=O)N1	/	/	/	1	/	5
CCn1c2ccccc2c2cc(NC(=O)COC(=O)c3ccc(F)cc3Cl)ccc21	/	/	/	-4	/	0
O=C1/C(=C/c2cccc(F)c2)Oc2cc(O)ccc21	49*	8	-3	-6	-43	4
Cc1ccc(CC(=O)NC2CCN(C)CC2)cc1	2	-2	4	5	-7	1
Cc1nc(-n2[nH]c3c(c2=O)CCCC3)[nH]c(=O)c1Cc1ccccc1	33*	-2	-24	-7	-28	-6
Cc1ccc(S(=O)(=O)N2[C@H](CC(=O)c3ccc(F)cc3)OC[C@@H]2C)cc1	/	/	/	-2	/	3
COc1ccc(-c2cc(C(=O)OC3CCOC3=O)c3ccccc3n2)cc1 (centres undefined)	-2	1	-2	-1	-1	1
Brc1ccc(-c2cnnc(N3CCCC3)n2)cc1	79*	2	-3	-5	-57	4
CCN(CC)c1ccc(/C=C(\C#N)C(N)=S)cc1	200*	-9	-57	-7	-282	-12
COc1ccc(NC(=O)/C(C#N)=C/c2cccnc2)c(OC)c1	-2	-1	1	9	5	-1
COc1cc(C#N)ccc1OCC(=O)Nc1cccc(S(=O)(=O)N(C)c2ccccc2)c1	/	/	/	6	/	4
COc1ccc(-c2cc(C(=O)NN=Cc3ccccc3F)[nH]n2)cc1	/	/	/	-5	/	-5
CCCCCCC(=O)O	2	-2	-1	0	-6	-4
CCOC(=O)C1CCCN(C(=O)c2cc(C#N)cs2)CC1 (centres undefined)	/	/	/	2	/	0
O=c1c2ccccc2n(Cc2ccco2)n1[C@@H](Cc1ccccc1)Cn1cc(-c2ccc(-c3ccccc3)cc2)nn1	/	/	/	-13	/	4
COc1ccc(NC(=O)C2(C)CCN2C)cc1OC (centres undefined)	/	/	/	2	/	-6
CC(C)C[C@H](NC(=O)C1CC1)C(=O)N1CCC[C@H]1C(=O)NCc1ccccc1	/	/	/	1	/	2
O=C(/C=C/c1ccc(-c2ccccc2)cc1)NC1=NCCS1	/	/	/	1	/	8
CC1=CC(=C(C#N)c2nc3ccccc3s2)C=C(C)N1c1ccc(F)cc1	110*	-3	-2	-1	-7	-3
Nc1c(C(=O)C2CC2)sc2nc(-c3cccs3)cc(C(F)(F)F)c12	46*	-15	-39	-5	-36	0
CCCC(=NCc1ccccc1)C1=C(O)C(C(=O)OC)C(C)(C)CC1=O (centres undefined)	2	1	1	4	1	12
CN(C)c1ccc(/C=C/c2nc3ccccc3c(=O)n2CCO)cc1	38*	12	-57	-11	-135	-35
COC(=O)[C@]12C[C@H](CC(=O)NCc3cccs3)C(=O)N(Cc3ccco3)C1=C[C@H](COCc1ccccc1)O[C@@H]2C	/	/	/	-1	/	7
CCN1CCN(C2=CC3=CC(=C(C#N)C#N)CCC3CC2)CC1 (centres undefined)	+	-61	-394	/	i	/
CCN1CC=C2C(C#N)=C(N)C(C#N)(C#N)[C@H](c3cccc(OC)c3OC)[C@H]2C1	36*	37	16*	2	-51	4
SMILES	cardiac RTF act	C-LANA FP	Keap1-Nrf2 PPI	DDE Tn6 FP inh	Cardiac RTF inh	DDE Tn7 FP inh
Nc1c(C(=O)NCC2CCCO2)sc2nc3c(c(-c4ccco4)c12)CC/C3=C\c1ccco1 (centres undefined)	11	1	-4	-1	25*	3
COc1cc(OC)c(-c2c3cc(O)c(=O)cc-3oc3cc(O)c(O)cc23)cc1OC	894*	-32	-199	+	-488	-21
CC(=O)C(Cc1ccccc1)NC(=O)CCl (centres undefined)	-2	-1	-1	4	-7	-2
CCOC(=O)C(=C1Nc2ccccc2N1)n1c(-c2cccnc2)nc2ccccc21	/	/	/	0	/	-5
C[C@H]1CN=C(Nc2ccccc2)N1CCC1CCCCC1	0	2	-7	2	9	-5
COc1ccc(CN2C(=O)[C@]3(NCCc4c3[nH]c3ccc(OC)cc43)c3cc(F)ccc32)cc1	/	/	/	2	/	-8
CCN1CCN(Cc2ccc(NC(=O)c3cc(NC(=O)C(=O)c4c[nH]c5ccccc45)cc(OC)c3)cc2C(F)(F)F)CC1	-1	1	-3	44*	-5	4
CC1CCCN(c2cccc3c2S(=O)(=O)N(Cc2cccc(F)c2)[C@@H](C)[C@H](c2ccccc2)O3)C1 (some centres undefined)	/	/	/	-6	/	3
Cc1cc(N2CCCC2)ccc1/C=C1\NC(=S)N(C)C1=O	53*	-16	-22	-7	-119	-11
COc1ccc(NC(=O)NC(C)(C(F)(F)F)C(F)(F)F)cc1	0	2	-3	2	-6	-3
COc1cccc(/C=N/c2nc3ccccc3[nH]2)c1O	187*	3	-1	-7	4	0
COc1ccc(-n2c(O)c(/C=N/NS(=O)(=O)c3ccc(C)cc3)c3ccccc3c2=O)cc1OC	59*	-12	-133	5	-75	-20
COc1cc(C(=O)Nc2ccc(Cl)c(C(F)(F)F)c2)cc(OC)c1OC	33*	2	-2	-3	0	0
Cn1c(=O)c(Nc2ccc(Cl)cc2)c2c3c(cccc31)C(=O)c1ccccc1-2	/	/	/	4	/	36*
O=C(c1ccc(F)cc1Cl)N1CCCC(c2nc(-c3cccs3)no2)C1 (centres undefined)	/	/	/	5	/	-2
Cc1cc(O)c(C=O)c2c1C(=O)Oc1c(CO)c(O)c3c(c1O2)C(O)OC3=O (centres undefined)	-29	118*	47*	/	30*	/
COc1cc(C2C=C(c3cccs3)Nc3ncnn32)cc(OC)c1OC (centres undefined)	386*	121*	88*	/	-497	/
Cc1c2cc(O)c(=O)cc-2oc2cc(O)c(O)cc12	109*	164*	121*	1	-20	15*
O=C(CC1C(=O)N(c2ccc(Cl)cc2)C(=S)N1CCc1ccncc1)Nc1ccc(F)cc1 (centres undefined)	39*	0	-5	7	1	3
COc1ccc(-n2c(O)c(/C=N/NS(=O)(=O)c3cc(C)ccc3C)c3ccccc3c2=O)cc1OC	114*	-6	-117	2	-70	7
CCN(CC)C(=O)Cn1c2ccccc2c2nc3n(c(=O)c21)CCS3	/	/	/	-3	/	1
CCOc1ccc(-n2c(SCC(=O)Nc3ccc(S(=O)(=O)Nc4nccs4)cc3)nnc2-c2ccncc2)cc1	/	/	/	-1	/	2
COc1ccc(S(=O)(=O)N2CCOCC2)cc1NC(=O)CCCOc1ccc(C(C)=O)cc1	/	/	/	-2	/	2
